A word on the Ki: it is the equilibrium dissociation constant of an inhibitor or competing ligand from its target. A lower Ki goes with tighter binding. The term Vmax denotes the top rate of the reaction or transport when substrate is in excess. The IC50 is the midpoint of a concentration-inhibition curve.

2 compounds from paper PMC8427789 (ACS Omega, 2021) can be followed below.

The structures appear in SMILES notation.

One test addresses T1, PTP-1B (Homo sapiens, UniProt P18031).
T1 sequence (P18031 1-435): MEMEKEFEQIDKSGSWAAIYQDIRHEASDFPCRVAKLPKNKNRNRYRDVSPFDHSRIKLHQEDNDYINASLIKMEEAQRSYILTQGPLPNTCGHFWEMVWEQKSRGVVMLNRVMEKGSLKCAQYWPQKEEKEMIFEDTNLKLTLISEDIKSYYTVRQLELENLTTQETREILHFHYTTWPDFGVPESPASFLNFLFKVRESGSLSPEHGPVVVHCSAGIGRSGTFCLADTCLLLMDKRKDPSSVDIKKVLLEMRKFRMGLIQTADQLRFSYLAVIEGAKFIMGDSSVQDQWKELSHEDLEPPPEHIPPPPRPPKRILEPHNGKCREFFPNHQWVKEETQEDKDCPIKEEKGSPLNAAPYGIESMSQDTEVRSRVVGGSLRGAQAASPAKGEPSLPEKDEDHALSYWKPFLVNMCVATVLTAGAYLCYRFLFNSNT
Briefly: PTP-1B kinetic studies. Format: biochemical. Put shortly:
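Recombinant human PTP-1B in 100 mM tris buffer, pH 6.8. Test compound at 0.03, 0.07 and 0.1 mM, dissolved in DMSO or buffer, preincubated 5 min with enzyme (solution at 1.56 mg/mL). Then p-NPP added at 0.6–3 mM for 20 min at room temperature, absorbance read at 415 nm. Lineweaver–Burk double-reciprocal plots made; Vmax, Km and Ki from nonlinear regression fit.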

Test [1] addresses T2, recombinant human protein tyrosine phosphatase 1B (PTP-1B) (Homo sapiens, UniProt P18031).
T2 sequence (P18031 1-435): T1 sequence (P18031 1-435)
Briefly: PTP-1B activity assay. Format: biochemical.

Test [2] addresses yeast α-glucosidase (yeast AG) (Saccharomyces cerevisiae, UniProt P53051). Briefly: biochemical.

yeast α-glucosidase (yeast AG), sequence (P53051 2-589): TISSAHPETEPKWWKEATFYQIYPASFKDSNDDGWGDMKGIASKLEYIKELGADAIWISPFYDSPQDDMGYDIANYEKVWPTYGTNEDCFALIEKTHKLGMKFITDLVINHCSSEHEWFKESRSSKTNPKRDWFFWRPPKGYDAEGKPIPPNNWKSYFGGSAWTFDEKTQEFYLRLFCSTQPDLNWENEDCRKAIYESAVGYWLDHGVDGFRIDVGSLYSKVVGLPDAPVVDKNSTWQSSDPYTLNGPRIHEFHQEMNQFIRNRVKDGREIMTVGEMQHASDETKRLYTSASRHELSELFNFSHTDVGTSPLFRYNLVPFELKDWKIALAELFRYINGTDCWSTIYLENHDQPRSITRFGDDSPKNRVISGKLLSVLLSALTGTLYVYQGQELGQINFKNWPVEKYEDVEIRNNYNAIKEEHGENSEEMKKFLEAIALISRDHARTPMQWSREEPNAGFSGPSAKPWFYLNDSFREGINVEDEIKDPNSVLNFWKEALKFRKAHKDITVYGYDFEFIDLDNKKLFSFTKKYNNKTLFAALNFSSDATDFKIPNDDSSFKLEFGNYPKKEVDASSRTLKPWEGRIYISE

At PTP-1B, `COC(=O)c1c(O)ccc2oc3cc(CO)cc(O)c3c(=O)c12` [Compound 3, sydowinin B] returned a Ki of 27.5 µM. Besides, the “type of inhibition of PTP-1B” value on PTP-1B (Lineweaver–Burk plot) is given as “noncompetitive”. For the same compound, the Vmax on PTP-1B (PTP-1B, p-NPP) came to 1.308 mM/min. In addition, in test [1], the IC50 is 81 ± 4 µM.
In test [2], `C[C@H]1O[C@H](O[C@H]2[C@H](O)[C@@H](O)[C@@H](O[C@H]3[C@H](O)[C@@H](O)C(O)O[C@@H]3CO)O[C@@H]2CO)[C@H](O)[C@@H](O)[C@@H]1N[C@H]1C=C(CO)[C@@H](O)[C@H](O)[C@H]1O` (some centres unmarked) [acarbose] had an IC50 of 403 ± 10 µM.
